Test results: ChEMBL document CHEMBL1140039, “Aglycone exploration of C-arylglucoside inhibitors of renal sodium-dependent glucose transporter SGLT2” (Bioorg Med Chem Lett, 2008)

Experiments:
[1] = target: T1, Sodium/glucose cotransporter 2 (Homo sapiens, UniProt P31639); experiment: Inhibition of human SGLT2 expressed in Xenopus oocyte assessed as [14C]alpha-methyl glucopyranoside uptake
T1 sequence (P31639 whole entry): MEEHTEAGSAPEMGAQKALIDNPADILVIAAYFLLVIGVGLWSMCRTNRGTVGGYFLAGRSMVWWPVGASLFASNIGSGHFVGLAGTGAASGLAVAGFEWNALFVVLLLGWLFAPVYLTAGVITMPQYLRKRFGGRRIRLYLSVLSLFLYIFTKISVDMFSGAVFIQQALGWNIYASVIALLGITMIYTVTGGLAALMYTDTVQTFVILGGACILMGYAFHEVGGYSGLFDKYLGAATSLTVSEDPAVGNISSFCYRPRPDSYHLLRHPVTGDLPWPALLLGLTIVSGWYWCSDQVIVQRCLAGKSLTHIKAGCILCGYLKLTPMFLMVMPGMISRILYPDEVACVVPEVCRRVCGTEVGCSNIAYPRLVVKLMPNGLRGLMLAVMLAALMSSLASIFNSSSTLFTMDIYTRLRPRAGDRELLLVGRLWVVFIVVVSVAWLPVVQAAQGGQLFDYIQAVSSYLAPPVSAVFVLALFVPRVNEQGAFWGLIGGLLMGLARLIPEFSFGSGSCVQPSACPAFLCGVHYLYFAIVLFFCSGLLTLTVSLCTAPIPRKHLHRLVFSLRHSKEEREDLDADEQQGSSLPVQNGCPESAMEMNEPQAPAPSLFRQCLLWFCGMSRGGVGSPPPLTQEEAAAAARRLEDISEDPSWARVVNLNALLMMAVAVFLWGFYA

[2] = species on record: Homo sapiens; experiment: Selectivity for human SGLT2 over human SGLT1 expressed in Xenopus oocyte
[3] = system: Mus musculus; experiment: Effect on glucose concentration in Swiss Webster mouse urine at 0.3 mg/kg, iv; assay type: ADME, organism-based; set-up: dose 0.3 mg/kg, route intravenous; details: in vivo
In short: (§1)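 Fasted male rats or mice were anesthetized with i.p. ketamine:xylazine (.001 mL/g), and the bladder was cannulated via an abdominal incision. Drug was given intravenously. Urine was collected over 60 min in 10-min intervals and assayed for glucose concentration.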

[4] = system: Rattus norvegicus; experiment: Effect on glucose concentration in Sprague-Dawley rat urine at 1 mg/kg, iv; assay type: ADME, organism-based; set-up: dose 1 mg/kg, route intravenous; details: in vivo; in short: as §1
[5] = system: Liver microsomes; experiment: Metabolic stability in Sprague-Dawley rat liver microsomes at 10 uM

Structure (SMILES)	EC50 [1] [µM]	Selectivity ratio [2]	urinary glucose [3] [mg/dL]	urinary glucose [4] [mg/dL]	Stability [5]
Cc1cc(O)c(C(=O)CCc2ccc3occc3c2)c(O[C@@H]2O[C@H](CO)[C@@H](O)[C@H](O)[C@H]2O)c1	0.05	4	–	–	–
Cc1ccc(Cc2cccc([C@@H]3O[C@H](CO)[C@@H](O)[C@H](O)[C@H]3O)c2)cc1	–	–	600	230	Stable
